pIC50: −log10 of the molar value. Calls of active or inactive are those of the source. The rule behind the calls is not given here.
What was measured:
[1] = Nitric oxide release measured per mole of compound at pH 7.4 in presence of glutathione
Summary of the method: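 Compound stock was injected into 0.1 M phosphate buffer, pH 7.4, containing 4 mM GSH and 50 μM DTPA, sparged with inert gas. NO was followed by chemiluminescence at 37 °C until the signal returned to baseline (25 min – 5 h). The integrated curve gave mol NO per mol compound.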

[2] = test system: HL-60; assay: Induction of protein S-glutathionylation in human HL-60 cell lysate at 5 uM; format: functional, cell-based
Summary of the method: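 Equal numbers of HL-60 cells in complete RPMI medium were given 5 μM compound or a DMSO vehicle control. Cells were lysed in pH 7.2 Hepes/NP-40/deoxycholate buffer with protease inhibitors. 10 μg of protein was run on SDS-PAGE under nonreducing conditions and blotted to PVDF. Blots were probed with anti-glutathione monoclonal antibody (1:1000, 3 h, room temperature), then HRP secondary, with ECL detection. Blots were stripped and reprobed for β-actin as a loading control.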

[3] = test system: HL-60; assay: Antiproliferative activity against human HL-60 cells after 72 hrs by MTT assay; format: functional, cell-based; conditions: HL-60, 72 h
Summary of the method: (§1)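 Cells kept in RPMI 1640 with 10% fetal calf serum, penicillin/streptomycin and 2 mM glutamine at 37 °C, 5% CO2. Seeded at 10⁴ per well and grown 24 h. Increasing drug concentrations (from 10 mM DMSO stocks, diluted in PBS) were added for 72 h at 37 °C. Proliferation was read by MTT. Six repeats per concentration, at least two independent experiments. IC50 is 50% proliferation inhibition; TGI is total growth inhibition.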

[4] = Antiproliferative activity against human HCT 116 cells after 72 hrs by MTT assay; format: functional, cell-based; conditions: HCT-116, 72 h; summary of the method: as §1
[5] = Antiproliferative activity against human H441 cells after 72 hrs by MTT assay; format: functional, cell-based; conditions: NCI-H441, 72 h; summary of the method: as §1
[6] = test system: HT-29; assay: Antiproliferative activity against human HT-29 cells after 72 hrs by MTT assay; format: functional, cell-based; conditions: HT-29, 72 h; summary of the method: as §1
[7] = test system: PC-3; assay: Antiproliferative activity against human PC-3 cells after 72 hrs by MTT assay; format: functional, cell-based; conditions: PC-3, 72 h; summary of the method: as §1
[8] = test system: OVCAR-3; assay: Antiproliferative activity against human OVCAR-3 cells after 72 hrs by MTT assay; format: functional, cell-based; conditions: OVCAR-3, 72 h; summary of the method: as §1
[9] = test system: A549; assay: Antiproliferative activity against human A549 cells after 72 hrs by MTT assay; format: functional, cell-based; conditions: A549, 72 h; summary of the method: as §1
[10] = test system: HCT-15; assay: Antiproliferative activity against human HCT-15 cells after 72 hrs by MTT assay; format: functional, cell-based; conditions: HCT-15, 72 h; summary of the method: as §1
[11] = test system: U-937; assay: Antiproliferative activity against human U937 cells after 72 hrs by MTT assay; format: functional, cell-based; conditions: U-937, 72 h; summary of the method: as §1
[12] = test system: OVCAR-5; assay: Antiproliferative activity against human OVCAR5 cells after 72 hrs by MTT assay; format: functional, cell-based; conditions: OVCAR-5, 72 h; summary of the method: as §1

In the case of `O=C(O)[C@@H]1CCCN1/[N+]([O-])=N/Oc1cc(O/N=[N+](\[O-])N2CCC[C@H]2C(=O)O)c([N+](=O)[O-])cc1[N+](=O)[O-]`, the Activity [1] was 3.5 mol/mol, the Activity [2] was “inactive” and the pIC50 [3] was 5.02. The TGI [3] was greater than 10 µM.
For `CCCCOC(=O)N1CCN(/[N+]([O-])=N/Oc2cc(O/N=[N+](\[O-])N(C)C)c([N+](=O)[O-])cc2[N+](=O)[O-])CC1`, the Activity [1] was 3.1 mol/mol, the Activity [2] was “Active” and the pIC50 [3] was 6.05. The TGI [3] was 2.7 µM.
In the case of `O=[N+]([O-])c1cc([N+](=O)[O-])c(O/N=[N+](\[O-])N2CCC[C@H]2CO)cc1O/N=[N+](\[O-])N1CCC[C@H]1CO`, the Activity [1] was 2.5 mol/mol, the Activity [2] was “Active” and the pIC50 [3] was 5.40. It also gave a TGI [3] greater than 10 µM.
For `CCCOC(=O)N1CCN(/[N+]([O-])=N/Oc2cc(O/N=[N+](\[O-])N(C)C)c([N+](=O)[O-])cc2[N+](=O)[O-])CC1`, the Activity [1] was 3.7 mol/mol, the Activity [2] was “Active” and the pIC50 [3] was 5.80. For the same compound, the TGI [3] was 3.9 µM.
In the case of `CC1CCCCN1/[N+]([O-])=N/Oc1cc(O/N=[N+](\[O-])N(C)C)c([N+](=O)[O-])cc1[N+](=O)[O-]` (centres undefined), the Activity [1] was 3 mol/mol, the Activity [2] was “Active” and the pIC50 [3] was 5.82. The TGI [3] was 4.9 µM.
With `CN(C)/[N+]([O-])=N/Oc1cc(O/N=[N+](\[O-])N2CCN(c3ncccn3)CC2)c([N+](=O)[O-])cc1[N+](=O)[O-]` the Activity [1] was 3.5 mol/mol, the Activity [2] was “Active” and the pIC50 [3] was 5.92. It also gave a TGI [3] of 5 µM.
In the case of `CCN(CC)/[N+]([O-])=N/Oc1cc(O/N=[N+](\[O-])N(C)C)c([N+](=O)[O-])cc1[N+](=O)[O-]`, the Activity [1] was 3.8 mol/mol, the Activity [2] was “Active” and the pIC50 [3] was 6.00. The TGI [3] was 2.3 µM.
With `CCN(CC)/[N+]([O-])=N/Oc1cc(O/N=[N+](\[O-])N2CCCC2CO)c([N+](=O)[O-])cc1[N+](=O)[O-]` (centres undefined) the Activity [1] was 3 mol/mol, the Activity [2] was “Active” and the pIC50 [3] was 5.74. For the same compound, the TGI [3] was 4 µM.
In the case of `CCOC(=O)N1CCN(/[N+]([O-])=N/Oc2cc(O/N=[N+](\[O-])N(CC)CC)c([N+](=O)[O-])cc2[N+](=O)[O-])CC1`, the Activity [1] was 3.1 mol/mol, the Activity [2] was “Active” and the pIC50 [3] was 5.68. For the same compound, the TGI [3] was 5 µM.
For `CCN(CC)C(=O)N1CCN(/[N+]([O-])=N/Oc2cc(O/N=[N+](\[O-])N(C)C)c([N+](=O)[O-])cc2[N+](=O)[O-])CC1`, the Activity [1] was 3.5 mol/mol, the Activity [2] was “Active” and the pIC50 [3] was 5.72. It also gave a TGI [3] of 4.9 µM.
For `CCN(CC)C(=O)N1CCN(/[N+]([O-])=N/Oc2cc(O/N=[N+](\[O-])N(CC)CC)c([N+](=O)[O-])cc2[N+](=O)[O-])CC1`, the Activity [1] was 3 mol/mol, the Activity [2] was “Active” and the pIC50 [3] was 5.54. It also gave a TGI [3] greater than 10 µM.
For `CCOC(=O)N1CCN(/[N+]([O-])=N/Oc2cc(O/N=[N+](\[O-])N3CCN(C(=O)N(CC)CC)CC3)c([N+](=O)[O-])cc2[N+](=O)[O-])CC1`, the pIC50 [4] was 5.82, the TGI [4] was 4 µM and the pIC50 [5] was 5.77. For the same compound, the TGI [5] was 4 µM, the pIC50 [6] was 5.60 and the TGI [6] was 6.5 µM. The Activity [1] was 2.9 mol/mol, the Activity [2] was “Active” and the pIC50 [7] was 5.48. For the same compound, the TGI [7] was 8 µM, the pIC50 [8] was 5.85 and the TGI [8] was 4 µM. For the same compound, the pIC50 [3] was 6.05, the TGI [3] was 3 µM and the pIC50 [9] was 5.41. The TGI [9] was 10 µM, the pIC50 [10] was 5.80 and the TGI [10] was 4.5 µM. It also gave a pIC50 [11] of 6.05, a TGI [11] of 3 µM and a pIC50 [12] of 5.72. The TGI [12] was 5.5 µM.
`CNc1ccc(C(=O)Oc2cc(O/N=[N+](\[O-])N(C)C)c([N+](=O)[O-])cc2[N+](=O)[O-])cc1` showed a pIC50 [4] of 5.26, a TGI [4] greater than 10 µM and a pIC50 [5] of 5.31. It also gave a TGI [5] greater than 10 µM, a pIC50 [6] of 5.15 and a TGI [6] greater than 10 µM. For the same compound, the Activity [1] was 1.4 mol/mol, the Activity [2] was “Active” and the pIC50 [7] was less than 5.00. For the same compound, the TGI [7] was greater than 10 µM, the pIC50 [8] was 5.30 and the TGI [8] was 9.5 µM. For the same compound, the TGI [3] was greater than 10 µM, the pIC50 [9] was less than 5.00 and the TGI [9] was greater than 10 µM. The pIC50 [10] was 5.24, the TGI [10] was greater than 10 µM and the pIC50 [11] was 5.57. The TGI [11] was 5.5 µM, the pIC50 [12] was 5.11 and the TGI [12] was greater than 10 µM.
For `CN(C)/[N+]([O-])=N/Oc1cc(O/N=[N+](\[O-])N2CCCCC2)c([N+](=O)[O-])cc1[N+](=O)[O-]`, the Activity [1] was 3.7 mol/mol, the Activity [2] was “Active” and the pIC50 [3] was 5.77. The TGI [3] was 4.9 µM.
For `CN(C)/[N+]([O-])=N/Oc1cc(O/N=[N+](\[O-])N2CCCC2)c([N+](=O)[O-])cc1[N+](=O)[O-]`, the Activity [1] was 3.6 mol/mol, the Activity [2] was “Active” and the pIC50 [3] was 5.64. For the same compound, the TGI [3] was 4.9 µM.
Compound `CCOC(=O)N1CCN(/[N+]([O-])=N/Oc2cc(O/N=[N+](\[O-])N(C)C)c([N+](=O)[O-])cc2[N+](=O)[O-])CC1` has a pIC50 [4] of 5.62, a TGI [4] of 4 µM and a pIC50 [5] of 5.30. For the same compound, the TGI [5] was 7 µM, the pIC50 [6] was 5.35 and the TGI [6] was 10 µM. For the same compound, the Activity [1] was 2.7 mol/mol, the Activity [2] was “Active” and the pIC50 [7] was 5.30. It also gave a TGI [7] of 7 µM, a pIC50 [8] of 5.89 and a TGI [8] of 2.3 µM. The pIC50 [3] was 5.92, the TGI [3] was 2 µM and the pIC50 [9] was 5.04. For the same compound, the TGI [9] was greater than 30 µM, the pIC50 [10] was 5.60 and the TGI [10] was 4 µM. It also gave a pIC50 [11] of 5.89, a TGI [11] of 3 µM and a pIC50 [12] of 5.48. For the same compound, the TGI [12] was 9 µM.
In the case of `CN(C)/[N+]([O-])=N/Oc1cc(O/N=[N+](\[O-])N2CCCC2CO)c([N+](=O)[O-])cc1[N+](=O)[O-]` (centres undefined), the pIC50 [4] was 5.80, the TGI [4] was 3.6 µM and the pIC50 [5] was 5.68. For the same compound, the TGI [5] was 4.5 µM, the pIC50 [6] was 5.62 and the TGI [6] was 4.5 µM. The Activity [1] was 3 mol/mol, the Activity [2] was “Active” and the pIC50 [7] was 5.48. The TGI [7] was 7 µM, the pIC50 [8] was 5.77 and the TGI [8] was 3.8 µM. The pIC50 [3] was 6.00, the TGI [3] was 2 µM and the pIC50 [9] was 5.29. For the same compound, the TGI [9] was 6 µM, the pIC50 [10] was 5.77 and the TGI [10] was 3.3 µM. The pIC50 [11] was 6.10, the TGI [11] was 1.2 µM and the pIC50 [12] was 5.60. The TGI [12] was 4 µM.

Reference: ChEMBL document CHEMBL1151741, “Aryl bis(diazeniumdiolates): potent inducers of S-glutathionylation of cellular proteins and their in vitro antiproliferative activities” (J Med Chem, 2008)
